According to article PMC3983674 (Journal of immunology (Baltimore, Md. : 1950), 2014):
Ends that are not written are not given here.

How the values were obtained:
[1] = test system: proteasomal and aminopeptidase activities; assay: Proteasomal and aminopeptidase activities in PBMC; assay type: cell-based, human; details: unpublished data
[2] = Cytosolic peptide stability assay; details: for half-life: human, s9; for A02-SL9 epitope half-life reduced by (fold vs control): average of 4 experiments, Fig 3B
in vitro = details: human, s9
[3] = test system: tryptic activity of proteasomes; assay: Proteasome tryptic activity in live PBMC; assay type: cell-based, human; details: increasing concentrations, Fig 1C
Summary of the method: (§1)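 Fresh PBMC were isolated from HIV-negative donor buffy coats by Ficoll-Hypaque and pretreated for 30 min at 37°C with increasing concentrations of test compound (DMSO solutions). Digitonin (0.0025% final) was added, then Suc-LLVY-Amc (chymotryptic) or BocLRR-Amc (tryptic), each at 50 µmol/L. Fluorescence was read every 5 min at 37°C. Maximum slope, minus no-cell background, was expressed as % of the DMSO control. MG-132 (10 µmol/L) was used as the specificity control. Data are from 6–8 donors.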

[4] = test system: chymotryptic activity of proteasomes; assay: Proteasome chymotryptic activity in live PBMC; assay type: cell-based, human; details: PI pretreatment 30 min 37°C, increasing concentrations, Fig 1C
Summary of the method: as §1

aminopeptidase = assay: Aminopeptidase activity in live PBMC; assay type: cell-based, human; details: for Effect on aminopeptidase activities: live PBMC, increasing concentrations, Fig 1C
[5] = test system: HLA-matched B cells infected with VSVg-pseudotyped HIV; assay type: cell-based, human
[6] = test system: caspase-like activity of proteasomes; assay: Proteasome caspase-like activity in live PBMC; assay type: cell-based, human; details: PI pretreatment 30 min 37°C, Fig 1C
[7] = test system: purified mouse or human 20S proteasomes; details: ref [30]–[32]; cited from earlier work
PBMC cytosolic extracts = assay: HIV epitope processing assay; assay type: biochemical, human

With CC(C)Nc1cccnc1N1CCN(C(=O)c2cc3cc(NS(C)(=O)=O)ccc3[nH]2)CC1 [Delavirdine] as the molecule, how does the “Effect on the proteasomal and aminopeptidase activities” value [1] read?
Its value is “did not have any significant effect”.

For CC[C@H](C)[C@H](NC(=O)[C@H](C)N)C(=O)N[C@@H](Cc1ccccc1)C(=O)N[C@@H](CCC(N)=O)C(=O)N[C@@H](CO)C(=O)N[C@@H](CO)C(=O)N[C@@H](CCSC)C(=O)N[C@H](C(=O)N[C@@H](CCCCN)C(=O)O)[C@@H](C)O [ATK9], which half-life [2] is on record?
Its half-life is 37.2 min.

For ISPRTLNAW [ISW9], which half-life (in vitro) is on record?
The half-life was 14.8 min.

For Nc1ccn([C@@H]2CS[C@H](CO)O2)c(=O)n1 [lamivudine, Lamivudine], which “Effect on the proteasomal and aminopeptidase activities” value [1] is on record?
Its value is “did not have any significant effect”.

With COC(=O)N[C@H](C(=O)N[C@@H](Cc1ccccc1)[C@@H](O)CN(Cc1ccc(-c2ccccn2)cc1)NC(=O)[C@@H](NC(=O)OC)C(C)(C)C)C(C)(C)C [Atazanavir] as the molecule, how does the “Effect on proteasome tryptic activity” value [3] read?
The value was “not affected”.

And the “Effect on chymotryptic activity of proteasome” value [4]?
The value was “did not change”.

And the “Effect on aminopeptidase activities” value (aminopeptidase)?
Its value is “no change”.

What about the “A02-SL9 epitope half-life reduced by (fold vs control)” value ([2]; PBMC extracts pretreated with 2 µM or 5 µM PI) of the same molecule?
The value was 1.33 fold.

Which “Effect on proteasome tryptic activity” value [3] does the source give for CC(C)(C)NC(=O)[C@@H]1CN(Cc2cccnc2)CCN1C[C@@H](O)C[C@@H](Cc1ccccc1)C(=O)N[C@H]1c2ccccc2C[C@H]1O [Indinavir] here?
The value was “not affected”.

And the “Killing of HIV-infected cells by A11-ATK9 CTL, reduced by (fold vs DMSO)” value [5]?
The value was 3 fold.

And the “Killing of HIV-infected cells by B57-KF11 CTL, reduced by (fold vs DMSO)” value [5]?
Its value is 1.9 fold.

And the “Effect on proteasomal caspase-like activity” value [6]?
The value was “not affected”.

What about the “Effect on aminopeptidase activities” value (aminopeptidase) of the same molecule?
Its value is “no change”.

With Cc1c(O)cccc1C(=O)N[C@@H](CSc1ccccc1)[C@H](O)CN1C[C@H]2CCCC[C@H]2C[C@H]1C(=O)NC(C)(C)C [Nelfinavir] as the molecule, how does the “Effect on killing of HIV-infected cells by B57-ISW9 CTL” value [5] read?
Its value is “had no effect”.

What about the “Killing of HIV-infected cells by A11-ATK9 CTL, reduced by (fold vs DMSO)” value [5] of the same molecule?
The value was 4.8 fold.

And the “Killing of HIV-infected cells by B57-ISW9 CTL, inhibited (fold vs DMSO)” value [5]?
The value was 1.2 fold.

What about the “Killing of HIV-infected cells by B57-KF11 CTL, reduced by (fold vs DMSO)” value [5] of the same molecule?
Its value is 2.44 fold.

And the “Lysis of HIV-infected cells by B57-TW10 CTL, decreased (fold vs DMSO)” value [5]?
The value was 1.46 fold.

And the “Effect on proteasomal caspase-like activity” value [6]?
The value was “not affected”.

And the “A02-SL9 epitope half-life reduced by (fold vs control)” value ([2]; […])?
The value was 1.25 fold.

And the “Activity of purified mouse or human 20S proteasomes and proteasome activity in immortalized cells” value [7]?
The value was “inhibit”.

What does the source list for CC(C)(C)NC(=O)[C@@H]1C[C@@H]2CCCC[C@@H]2CN1C[C@@H](O)[C@H](Cc1ccccc1)NC(=O)[C@H](CC(N)=O)NC(=O)c1ccc2ccccc2n1 [Saquinavir]?
Activity of purified mouse or human 20S proteasomes and proteasome activity in immortalized cells [7]: inhibit; 2-ISW9 ([…]) precursor production vs control or Kaletra treatment (PBMC cytosolic extracts; 3ISW9 degradation, 10 µM): at least twice less

Which results are given for CC(C)C[C@H](NC(=O)[C@@H](O)[C@H](N)Cc1ccccc1)C(=O)O [Bestatin]?
Aminopeptidase activity reduced by (fold compared to the control) (aminopeptidase; 120 µM): 20 fold; Aminopeptidase activity, max slope of fluorescence emission (aminopeptidase; PBMC, 120 µM inhibitor, Leu-amc, control max slope 145.35): 7.25

Which half-life [2] does the source give for CC[C@H](C)[C@H](NC(=O)[C@@H](NC(=O)[C@H](CCC(=O)O)NC(=O)[C@@H]1CCCN1C(=O)[C@H](CO)NC(=O)[C@H](Cc1ccccc1)NC(=O)[C@H](C)NC(=O)[C@@H](N)CCCCN)C(C)C)C(=O)N1CCC[C@H]1C(=O)N[C@@H](CCSC)C(=O)N[C@@H](Cc1ccccc1)C(=O)O [KF11] here?
Its half-life is 25.7 min.

Which results are given for CC(C)c1nc(CN(C)C(=O)N[C@H](C(=O)N[C@@H](Cc2ccccc2)C[C@H](O)[C@H](Cc2ccccc2)NC(=O)OCc2cncs2)C(C)C)cs1 [Ritonavir]?
Kinetics of killing and maximum lysis by B57-ISW9 CTL [5]: enhanced; Kinetics of killing and maximum lysis by B57-KF11 CTL [5]: slower and the maximum lysis reduced; Effect on proteasomal caspase-like activity [6]: did not enhance; Cytosolic stability of optimal epitopes derived from CMV, HCV, Influenza or EBV ([2]; several peptides, unpublished data): increasing; Activity of purified mouse or human 20S proteasomes and proteasome activity in immortalized cells [7]: inhibit; ISW9 as % of total peptides (PBMC cytosolic extracts; 3ISW9 degradation, 10 µM PI, 60 min, 3% in control): 14%; Production of A25-QW11 epitope from 3ISW9 (PBMC cytosolic extracts; supplemental figure 3): reduced; Production of B15-HL9 epitope from 3ISW9 (PBMC cytosolic extracts; supplemental figure 3): reduced

Which “Effect on proteasome tryptic activity” value [3] does the source give for CC(C)CN(C[C@@H](O)[C@H](Cc1ccccc1)NC(=O)O[C@H]1CO[C@H]2OCC[C@H]21)S(=O)(=O)c1ccc(N)cc1 [Darunavir] here?
The value was “not affected”.

What about the “Effect on chymotryptic activity of proteasome” value [4] of the same molecule?
The value was “did not change”.

And the “Effect on proteasomal caspase-like activity” value [6]?
The value was “not affected”.

And the “Effect on aminopeptidase activities” value (aminopeptidase)?
The value was “no change”.
